ChEMBL document CHEMBL2396608, “Thiazolylaminomannosides as potent antiadhesives of type 1 piliated Escherichia coli isolated from Crohn's disease patients” (J Med Chem, 2013)
Calls of active or inactive are those of the source. The calls are words filed in the database; no cut-off is given here.

Legend:
Escherichia coli [1] = assay: Antiadhesive activity against type-1 piliated adherent-invasive Escherichia coli LF82 assessed as inhibition of guinea pig erythrocyte hemagglutination relative to heptylmannoside; type: functional
In short: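 LF82 grown statically overnight in LB at 37 °C and washed three times in ice-cold PBS. Twofold compound dilutions, starting at 1 mM, made in 20 mM HEPES pH 7.4, 150 mM NaCl. Added 25 μL bacteria, then 50 μL guinea pig erythrocytes at 5%. Overnight on ice before read-out.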

[2] = molecular target: Type 1 fimbrin D-mannose specific adhesin (Escherichia coli K-12) (UniProt P08191); assay: Binding affinity to Escherichia coli FimH assessed as decrease in RNaseB binding after 1 hr by competitive ELISA
In short: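 Wells coated with RNaseB in bicarbonate buffer pH 9.6, overnight at 4 °C. Blocked with 3% BSA in PBST, 2 h at 37 °C. Inhibitors in PBST plus FimH at 0.07 μM, 1 h at room temperature. Detection used rabbit anti-FimH (1:2500, 1 h), then HRP anti-rabbit (1:5000, 1 h), then TMB for 2–5 min in the dark, stopped with 1N H₂SO₄. Absorbance read at 450 nm.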

Escherichia coli [3] = assay: Antiadhesive activity against type-1 piliated adherent-invasive Escherichia coli LF82 assessed as residual bacterial adhesion to human T84 cells overexpressing CEACAM6 at 10 uM incubated for 1 hr prior to infection measured after 3 hrs relative to control; type: functional
In short: (§1)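 T84 cells seeded at 1.5 × 10⁵ cells/well and grown 48 h at 37 °C under 5% CO₂. Washed monolayers pretreated 1 h with inhibitor at final 0.1, 1, 10 or 100 μM (α-D-mannose 100–50000 μM), then infected 3 h with LB-grown LF82 at MOI 10 with inhibitor present. Cells lysed in 1% Triton X-100; CFU counted on LB agar. Residual adhesion given as % of untreated (means SEM).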

Escherichia coli [4] = assay: Antiadhesive activity against type-1 piliated adherent-invasive Escherichia coli LF82 assessed as inhibition of bacterial adhesion to human T84 cells overexpressing CEACAM6 incubated for 1 hr prior to infection measured after 3 hrs; type: functional, organism-based; in short: as §1
[5] = molecular target: Type 1 fimbrin D-mannose specific adhesin (Escherichia coli K-12, UniProt P08191); assay: Binding affinity to Escherichia coli FimH assessed as dissociation constant by ITC analysis
Escherichia coli [6] = assay: Antiadhesive activity against type-1 piliated adherent-invasive Escherichia coli LF82 assessed as residual bacterial adhesion to human T84 cells overexpressing CEACAM6 at 1 uM incubated for 1 hr prior to infection measured after 3 hrs relative to control; type: functional; in short: as §1
Escherichia coli [7] = assay: Antiadhesive activity against type-1 piliated adherent-invasive Escherichia coli LF82 assessed as inhibition of bacterial adhesion to colonic tissue isolated from FVB/N transgenic mouse expressing human CEACAM6 after 1 hr; type: functional, organism-based
In short: (§2)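 Colons from 10–12-week-old FVB/N CEABAC10 mice (human CEACAM6 transgenic; anesthetized, killed by cervical dislocation) split into four loops. Each loop was injected with 100 μL holding 2 × 10⁵ LF82 with or without inhibitor at 0.01, 0.1, 1 or 10 μmol, then held 1 h at 37 °C, 5% CO₂. Loops were opened, washed four times in PBS, homogenized and plated on LB agar with ampicillin 100 μg/mL and erythromycin 20 μg/mL. CFU normalized to untreated (100%); n = 5–8 mice, means SEM.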

Escherichia coli [8] = assay: Ratio of compound activity to D-mannose activity for prevention of Escherichia coli LF82 adhesion to colonic tissue isolated from FVB/N transgenic mouse expressing human CEACAM6; type: functional
Escherichia coli [9] = assay: Antiadhesive activity against type-1 piliated adherent-invasive Escherichia coli LF82 assessed as decrease in residual bacterial adhesion to colonic tissue isolated from FVB/N transgenic mouse expressing human CEACAM6 at 0.1 umol after 1 hr relative to control; type: functional; in short: as §2
Escherichia coli [10] = assay: Antiadhesive activity against type-1 piliated adherent-invasive Escherichia coli LF82 assessed as inhibition of bacterial adhesion to human T84 cells overexpressing CEACAM6 at 0.1 to 100 uM incubated for 1 hr prior to infection measured after 3 hrs relative to heptylmannoside; type: functional
Escherichia coli [11] = assay: Antiadhesive activity against type-1 piliated adherent-invasive Escherichia coli LF82 assessed as residual bacterial adhesion to human T84 cells overexpressing CEACAM6 at 0.1 uM incubated for 1 hr prior to infection measured after 3 hrs relative to control; type: functional; in short: as §1
Escherichia coli [12] = assay: Antiadhesive activity against type-1 piliated adherent-invasive Escherichia coli LF82 assessed as decrease in residual bacterial adhesion to colonic tissue isolated from FVB/N transgenic mouse expressing human CEACAM6 at 10 umol after 1 hr relative to control; type: functional; in short: as §2
Escherichia coli [13] = assay: Antiadhesive activity against type-1 piliated adherent-invasive Escherichia coli LF82 assessed as residual bacterial adhesion to human T84 cells overexpressing CEACAM6 at 1000 uM incubated for 1 hr prior to infection measured after 3 hrs relative to control; type: functional; in short: as §1

Chain of Type 1 fimbrin D-mannose specific adhesin (Escherichia coli K-12) (P08191 whole entry): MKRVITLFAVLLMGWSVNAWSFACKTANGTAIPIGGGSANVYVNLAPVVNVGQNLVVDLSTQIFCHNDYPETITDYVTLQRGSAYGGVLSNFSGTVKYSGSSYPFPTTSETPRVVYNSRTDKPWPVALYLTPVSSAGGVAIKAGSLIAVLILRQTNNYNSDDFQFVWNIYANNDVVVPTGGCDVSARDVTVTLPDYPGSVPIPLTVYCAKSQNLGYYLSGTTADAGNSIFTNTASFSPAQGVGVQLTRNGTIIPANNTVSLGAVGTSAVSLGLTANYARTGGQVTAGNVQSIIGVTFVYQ
Chain of Type 1 fimbrin D-mannose specific adhesin (P08191 whole entry): as above

SMILES | Activity [2] | fold change (FC) (Escherichia coli [1]) | also measured
O=C(c1ccsc1)c1cnc(N[C@H]2O[C@H](CO)[C@@H](O)[C@H](O)[C@@H]2O)s1 | Dose-dependent effect | 0.3 | –
CC(C)(C)C(=O)c1cnc(N[C@H]2O[C@H](CO)[C@@H](O)[C@H](O)[C@@H]2O)s1 | Dose-dependent effect | 0.9 | –
CCCCCCCO[C@H]1O[C@H](CO)[C@@H](O)[C@H](O)[C@@H]1O | – | – | Activity (Escherichia coli [3]): 52.4%; inhibition (Escherichia coli [4]): Dose-dependent effect; Kd [5]: 7 nM; Activity (Escherichia coli [6]): inactive
Cc1nc(-c2cnccn2)sc1C(=O)c1cnc(N[C@H]2O[C@H](CO)[C@@H](O)[C@H](O)[C@@H]2O)s1 | Dose-dependent effect | 0.2 | inhibition (Escherichia coli [7]): Dose-dependent effect; Ratio (Escherichia coli [8]): 10; Activity (Escherichia coli [9]): 65%; fold change (FC) (Escherichia coli [10]): 0.01; Activity (Escherichia coli [11]): 57.6%; inhibition (Escherichia coli [4]): Dose-dependent effect; Activity (Escherichia coli [6]): 14%
O=C(c1cnc(N[C@H]2O[C@H](CO)[C@@H](O)[C@H](O)[C@@H]2O)s1)C12CC3CC(CC(C3)C1)C2 | Dose-dependent effect | 0.3 | –
OC[C@H]1O[C@H](O)[C@@H](O)[C@@H](O)[C@@H]1O | – | – | inhibition (Escherichia coli [7]): Dose-dependent effect; Activity (Escherichia coli [12]): 41%; Activity (Escherichia coli [13]): 51.6%; inhibition (Escherichia coli [4]): Dose-dependent effect
O=C(c1ccccc1)c1cnc(N[C@H]2O[C@H](CO)[C@@H](O)[C@H](O)[C@@H]2O)s1 | Dose-dependent effect | 0.4 | –
O=C(c1cnc(N[C@H]2O[C@H](CO)[C@@H](O)[C@H](O)[C@@H]2O)s1)C(F)(F)F | Dose-dependent effect | 1.7 | –
CC(=O)c1cnc(N[C@H]2O[C@H](CO)[C@@H](O)[C@H](O)[C@@H]2O)s1 | Dose-dependent effect | 1.4 | inhibition (Escherichia coli [4]): Dose-dependent effect

Further lines, with some results ahead:

Activity [2] | SMILES | fold change (FC) (Escherichia coli [1]) | also measured
Dose-dependent effect | O=C(c1ccc([N+](=O)[O-])cc1)c1cnc(N[C@H]2O[C@H](CO)[C@@H](O)[C@H](O)[C@@H]2O)s1 | 0.7 | –
Dose-dependent effect | O=C(c1cccs1)c1cnc(N[C@H]2O[C@H](CO)[C@@H](O)[C@H](O)[C@@H]2O)s1 | 0.1 | –
Dose-dependent effect | N#Cc1ccc(C(=O)c2cnc(N[C@H]3O[C@H](CO)[C@@H](O)[C@H](O)[C@@H]3O)s2)cc1 | 0.7 | –
Dose-dependent effect | Cc1ccc(C(=O)c2cnc(N[C@H]3O[C@H](CO)[C@@H](O)[C@H](O)[C@@H]3O)s2)cc1 | 0.4 | –
Dose-dependent effect | O=C(c1ccc2ccccc2c1)c1cnc(N[C@H]2O[C@H](CO)[C@@H](O)[C@H](O)[C@@H]2O)s1 | 2.3 | –
